# Calls of active or inactive are those of the source. The rule behind the calls is not given here.
# Tests used:
# [1] = Half life in rabbit at 1 mg/kg, iv; type: ADME, organism-based, Oryctolagus cuniculus; details: in vivo
# Method in brief: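 Rabbits given a single IV dose of 1 mg/kg of the HCl salt in 10% DMAc/90% D5W (5% dextrose in water), with half-life taken from the plasma PK profile.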
# [2] = Half life in cynomolgus monkey at 1 mg/kg, iv; type: ADME, organism-based, Macaca fascicularis; details: in vivo
# [3] = Half life in dog at 1 mg/kg, iv; type: ADME, organism-based, Canis lupus familiaris; details: in vivo
# Method in brief: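 Dogs dosed IV at 1 mg/kg with the HCl salt in 10% DMAc/10% ethanol/10% propylene glycol/70% water, with half-life from the pharmacokinetic profile.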
# Plasma [4] = assay: Anticoagulant activity in healthy human plasma assessed as concentration required to cause two fold prolongation of activated partial thromboplastin time; type: functional
# Coagulation factor XI [5] = target: T1, Coagulation factor XI (Homo sapiens, UniProt P03951); assay: Inhibition of human coagulation factor 11a using p-nitroaniline as substrate assessed as substrate hydrolysis by spectrophotometry
# T1 sequence (P03951 19-387 limits assumed): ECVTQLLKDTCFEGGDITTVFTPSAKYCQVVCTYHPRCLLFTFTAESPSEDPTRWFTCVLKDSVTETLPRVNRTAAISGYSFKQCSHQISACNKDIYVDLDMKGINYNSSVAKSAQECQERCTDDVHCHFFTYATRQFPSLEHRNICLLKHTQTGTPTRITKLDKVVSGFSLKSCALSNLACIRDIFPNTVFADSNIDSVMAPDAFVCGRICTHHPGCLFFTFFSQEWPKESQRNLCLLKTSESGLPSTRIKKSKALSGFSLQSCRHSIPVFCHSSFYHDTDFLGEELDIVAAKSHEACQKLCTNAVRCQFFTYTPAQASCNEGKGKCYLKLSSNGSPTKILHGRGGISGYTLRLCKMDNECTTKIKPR
# T1 sequence (P03951 388-625 limits assumed): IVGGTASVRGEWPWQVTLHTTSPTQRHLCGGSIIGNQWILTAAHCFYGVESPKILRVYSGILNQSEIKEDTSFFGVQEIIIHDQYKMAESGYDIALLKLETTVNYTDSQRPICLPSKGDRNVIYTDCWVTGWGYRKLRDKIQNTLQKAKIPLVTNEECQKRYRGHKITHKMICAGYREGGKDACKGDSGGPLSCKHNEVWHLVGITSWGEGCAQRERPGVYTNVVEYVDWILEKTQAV
# Method in brief: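 Human enzyme Ki, averaged over multiple determinations (n = 2).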
# [6] = Solubility in 50 mM pH 6.5 phosphate buffer using amorphous form of compound; type: physicochemical
# [7] = Half life in human liver microsomes; type: ADME
# [8] = Half life in rat at 1 mg/kg, iv; type: ADME, organism-based; details: in vivo
# Oryctolagus cuniculus [9] = assay: Antithrombotic activity in iv dosed rabbit model of electrically induced carotid arterial thrombosis assessed as increase in integrated blood flow of the injured artery; type: functional, organism-based
# Plasma [10] = assay: Anticoagulant activity in rabbit plasma assessed as prolongation of prothrombin time at 100 uM; type: functional, cell-free; details: Oryctolagus cuniculus
# Oryctolagus cuniculus [11] = assay: Antithrombotic activity in iv dosed rabbit model of electrically induced carotid arterial thrombosis assessed as reduction in thrombus formation; type: functional, organism-based
# Plasma [12] = assay: Anticoagulant activity in rabbit plasma assessed as prolongation of thrombin time at 100 uM; type: functional, cell-free; details: Oryctolagus cuniculus
# Coagulation factor X = Coagulation factor X (Homo sapiens, UniProt P00742); assay: Inhibition of coagulation factor 10a (unknown origin)
# Chain of Coagulation factor X (P00742 41-179 limits assumed): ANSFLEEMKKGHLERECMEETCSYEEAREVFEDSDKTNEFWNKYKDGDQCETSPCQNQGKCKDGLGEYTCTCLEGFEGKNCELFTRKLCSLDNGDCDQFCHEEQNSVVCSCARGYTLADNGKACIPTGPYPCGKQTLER
# Chain of Coagulation factor X (P00742 235-488 limits assumed): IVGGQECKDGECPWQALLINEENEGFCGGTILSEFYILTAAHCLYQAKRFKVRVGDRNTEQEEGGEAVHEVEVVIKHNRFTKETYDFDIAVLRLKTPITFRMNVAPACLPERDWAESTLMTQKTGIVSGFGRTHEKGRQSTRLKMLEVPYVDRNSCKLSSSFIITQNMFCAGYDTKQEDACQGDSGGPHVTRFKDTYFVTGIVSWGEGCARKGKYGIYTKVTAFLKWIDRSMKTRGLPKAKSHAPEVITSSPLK
# Method in brief: (§1)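 Ki against each human enzyme, averaged from duplicate IC50 determinations.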
# Plasma [13] = assay: Anticoagulant activity in rat plasma assessed as concentration required to cause 1.5 fold prolongation of activated partial thromboplastin time
# Coagulation factor XII = target: T2, Coagulation factor XII (Homo sapiens, UniProt P00748); assay: Inhibition of coagulation factor 12a (unknown origin); method in brief: as §1
# T2 sequence (P00748 whole entry): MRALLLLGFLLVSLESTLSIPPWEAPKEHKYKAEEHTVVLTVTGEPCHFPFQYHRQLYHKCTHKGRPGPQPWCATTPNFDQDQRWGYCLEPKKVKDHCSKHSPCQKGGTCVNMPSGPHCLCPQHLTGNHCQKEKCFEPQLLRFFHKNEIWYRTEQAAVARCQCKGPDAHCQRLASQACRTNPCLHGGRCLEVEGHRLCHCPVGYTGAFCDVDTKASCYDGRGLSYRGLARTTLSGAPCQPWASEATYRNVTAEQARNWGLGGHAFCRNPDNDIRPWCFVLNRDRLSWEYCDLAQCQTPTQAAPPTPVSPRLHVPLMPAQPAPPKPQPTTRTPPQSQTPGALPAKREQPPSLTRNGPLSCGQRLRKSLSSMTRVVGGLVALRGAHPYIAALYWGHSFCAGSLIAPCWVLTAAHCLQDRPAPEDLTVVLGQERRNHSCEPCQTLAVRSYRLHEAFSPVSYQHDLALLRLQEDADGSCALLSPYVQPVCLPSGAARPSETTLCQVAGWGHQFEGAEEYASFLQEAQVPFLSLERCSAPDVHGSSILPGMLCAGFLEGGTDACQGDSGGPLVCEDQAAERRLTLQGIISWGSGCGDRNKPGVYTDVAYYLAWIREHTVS
# [14] = Unbound fraction in rat plasma; type: ADME, cell-free
# Coagulation factor IX = Coagulation factor IX (Homo sapiens, UniProt P00740); assay: Inhibition of coagulation factor 9a (unknown origin); method in brief: as §1
# Chain of Coagulation factor IX (P00740 47-191 limits assumed): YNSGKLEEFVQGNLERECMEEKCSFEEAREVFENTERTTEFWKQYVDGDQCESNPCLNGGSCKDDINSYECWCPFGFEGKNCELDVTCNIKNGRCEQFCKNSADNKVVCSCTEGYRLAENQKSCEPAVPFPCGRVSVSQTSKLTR
# Chain of Coagulation factor IX (P00740 227-461 limits assumed): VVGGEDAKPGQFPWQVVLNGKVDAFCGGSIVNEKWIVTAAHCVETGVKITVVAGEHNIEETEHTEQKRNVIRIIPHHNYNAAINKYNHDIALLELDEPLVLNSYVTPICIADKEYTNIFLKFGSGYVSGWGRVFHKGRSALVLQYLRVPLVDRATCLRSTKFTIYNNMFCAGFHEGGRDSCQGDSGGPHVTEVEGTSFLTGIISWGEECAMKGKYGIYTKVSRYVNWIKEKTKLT
# Prothrombin = Prothrombin (Homo sapiens, UniProt P00734); assay: Inhibition of thrombin (unknown origin); method in brief: as §1
# Kallikrein-1 = Kallikrein-1 (Homo sapiens, UniProt P06870); assay: Inhibition of tissue kallikrein (unknown origin); method in brief: as §1
# Chain of Kallikrein-1 (P06870 whole entry): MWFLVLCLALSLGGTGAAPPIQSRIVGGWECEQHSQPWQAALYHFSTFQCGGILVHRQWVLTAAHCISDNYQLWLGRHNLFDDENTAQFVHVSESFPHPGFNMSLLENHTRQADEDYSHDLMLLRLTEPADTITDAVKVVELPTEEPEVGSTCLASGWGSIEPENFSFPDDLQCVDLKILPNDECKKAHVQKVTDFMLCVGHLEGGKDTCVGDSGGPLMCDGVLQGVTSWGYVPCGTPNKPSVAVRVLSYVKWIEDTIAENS
# [15] = Inhibition of chymotrypsin (unknown origin); design: species or system Homo sapiens; method in brief: as §1
# [16] = target: Urokinase-type plasminogen activator (Homo sapiens, UniProt P00749); assay: Inhibition of urokinase (unknown origin); method in brief: as §1
# Plasma [17] = assay: Anticoagulant activity in rabbit plasma assessed as prolongation of activated partial thromboplastin time at 100 uM; type: functional, Oryctolagus cuniculus
# [18] = Unbound fraction in human plasma; type: ADME, cell-free
# Plasma kallikrein = Plasma kallikrein (Homo sapiens, UniProt P03952); assay: Inhibition of plasma kallikrein (unknown origin); method in brief: as §1
# Chain of Plasma kallikrein (P03952 20-390 limits assumed): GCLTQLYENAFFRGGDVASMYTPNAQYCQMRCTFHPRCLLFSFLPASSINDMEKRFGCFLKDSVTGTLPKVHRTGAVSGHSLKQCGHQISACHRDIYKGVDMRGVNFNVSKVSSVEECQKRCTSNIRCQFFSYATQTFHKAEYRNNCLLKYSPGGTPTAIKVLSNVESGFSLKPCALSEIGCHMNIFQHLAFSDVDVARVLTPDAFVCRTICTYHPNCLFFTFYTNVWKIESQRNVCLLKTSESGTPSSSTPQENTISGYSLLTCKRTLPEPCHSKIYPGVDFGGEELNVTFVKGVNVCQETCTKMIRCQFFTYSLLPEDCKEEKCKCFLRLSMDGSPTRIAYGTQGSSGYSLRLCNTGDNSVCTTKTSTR
# Chain of Plasma kallikrein (P03952 391-638 limits assumed): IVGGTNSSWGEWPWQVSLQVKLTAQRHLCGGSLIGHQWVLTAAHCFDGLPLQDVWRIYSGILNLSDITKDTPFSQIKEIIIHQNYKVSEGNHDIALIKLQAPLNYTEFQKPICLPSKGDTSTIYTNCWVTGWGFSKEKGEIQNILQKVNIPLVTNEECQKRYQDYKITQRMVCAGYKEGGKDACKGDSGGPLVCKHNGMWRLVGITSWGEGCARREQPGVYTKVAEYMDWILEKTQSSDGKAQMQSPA
# Coagulation factor VII = target: T3, Coagulation factor VII (Homo sapiens, UniProt P08709); assay: Inhibition of coagulation factor 7a (unknown origin); method in brief: as §1
# T3 sequence (P08709 whole entry): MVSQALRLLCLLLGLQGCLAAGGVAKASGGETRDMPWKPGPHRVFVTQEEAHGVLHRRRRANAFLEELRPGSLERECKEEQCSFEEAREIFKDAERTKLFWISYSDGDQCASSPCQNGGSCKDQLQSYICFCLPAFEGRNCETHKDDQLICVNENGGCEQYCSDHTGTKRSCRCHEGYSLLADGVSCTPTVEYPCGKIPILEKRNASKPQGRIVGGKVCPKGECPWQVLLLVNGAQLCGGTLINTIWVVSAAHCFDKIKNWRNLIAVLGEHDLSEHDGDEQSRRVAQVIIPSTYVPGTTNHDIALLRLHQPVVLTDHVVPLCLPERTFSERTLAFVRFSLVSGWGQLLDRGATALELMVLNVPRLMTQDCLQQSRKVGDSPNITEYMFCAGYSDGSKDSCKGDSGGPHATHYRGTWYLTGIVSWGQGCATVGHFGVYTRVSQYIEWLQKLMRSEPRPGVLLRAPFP
# Plasma [19] = assay: Anticoagulant activity in dog plasma assessed as concentration required to cause 1.5 fold prolongation of activated partial thromboplastin time
# [20] = Unbound fraction in cynomolgus monkey plasma; type: ADME, cell-free, Macaca fascicularis
# Plasma [21] = assay: Anticoagulant activity in cynomolgus monkey plasma assessed as concentration required to cause 1.5 fold prolongation of activated partial thromboplastin time
# [22] = target: Tissue-type plasminogen activator (Homo sapiens, UniProt P00750); assay: Inhibition of tPA (unknown origin); method in brief: as §1
# Chain of Tissue-type plasminogen activator (P00750 whole entry): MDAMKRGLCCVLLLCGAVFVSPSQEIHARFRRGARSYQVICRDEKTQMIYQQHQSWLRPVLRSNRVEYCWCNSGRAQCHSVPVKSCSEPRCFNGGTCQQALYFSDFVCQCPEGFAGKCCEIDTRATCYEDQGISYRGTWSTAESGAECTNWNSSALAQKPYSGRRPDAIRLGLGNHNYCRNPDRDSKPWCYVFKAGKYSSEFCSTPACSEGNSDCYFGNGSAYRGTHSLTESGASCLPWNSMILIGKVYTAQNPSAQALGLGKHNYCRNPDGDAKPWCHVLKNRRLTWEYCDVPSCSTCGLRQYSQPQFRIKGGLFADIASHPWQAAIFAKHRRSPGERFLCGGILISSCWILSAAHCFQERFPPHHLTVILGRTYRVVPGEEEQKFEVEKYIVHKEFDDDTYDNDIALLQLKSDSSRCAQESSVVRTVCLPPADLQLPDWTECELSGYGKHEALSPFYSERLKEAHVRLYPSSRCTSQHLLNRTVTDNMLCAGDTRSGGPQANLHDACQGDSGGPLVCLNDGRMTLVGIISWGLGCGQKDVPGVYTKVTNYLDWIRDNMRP
# [23] = Unbound fraction in dog plasma; type: ADME, cell-free, Canis lupus familiaris
# Oryctolagus cuniculus [24] = species on record: Oryctolagus cuniculus; assay: Toxicity in rabbit cuticle bleeding time model assessed as prologation of bleeding time at 100 uM; type: organism-based; details: in vivo
# [25] = Inhibition of rabbit coagulation factor 11a using p-nitroaniline as substrate assessed as substrate hydrolysis at 37 degC by spectrophotometry; design: species or system Oryctolagus cuniculus
# [26] = target: Vitamin K-dependent protein C (Homo sapiens, UniProt P04070); assay: Inhibition of APC (unknown origin); method in brief: as §1
# Chain of Vitamin K-dependent protein C (P04070 43-197 limits assumed): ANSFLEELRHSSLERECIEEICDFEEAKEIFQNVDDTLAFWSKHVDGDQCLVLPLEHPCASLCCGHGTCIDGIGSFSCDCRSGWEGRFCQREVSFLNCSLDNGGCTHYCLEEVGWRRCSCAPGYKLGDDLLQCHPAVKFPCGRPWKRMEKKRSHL
# Chain of Vitamin K-dependent protein C (P04070 212-461 limits assumed): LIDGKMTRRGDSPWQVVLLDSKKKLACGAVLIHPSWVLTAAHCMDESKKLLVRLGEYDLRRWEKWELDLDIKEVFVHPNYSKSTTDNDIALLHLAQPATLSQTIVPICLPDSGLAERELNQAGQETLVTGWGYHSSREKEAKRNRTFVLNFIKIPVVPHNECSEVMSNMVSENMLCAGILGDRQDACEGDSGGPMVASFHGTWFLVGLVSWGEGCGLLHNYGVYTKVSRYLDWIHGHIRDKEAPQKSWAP
# Trypsin = Trypsin (Homo sapiens, UniProt P07477+P07478+P35030); assay: Inhibition of trypsin (unknown origin); type: protein assay; method in brief: as §1
# [27] = Unbound fraction in rabbit plasma; type: ADME, cell-free, Oryctolagus cuniculus
# Plasma [28] = assay: Anticoagulant activity in rabbit plasma assessed as concentration required to cause 1.5 fold prolongation of activated partial thromboplastin time
# Coagulation factor XI [29] = target: T1, Coagulation factor XI; assay: Inhibition of human coagulation factor 11a using p-nitroaniline as substrate assessed as substrate hydrolysis at 37 degC by spectrophotometry
smiles,measurement,setting,value
CN1CCN(C(=O)C[C@H](NC(=O)/C=C/c2cc(Cl)ccc2-n2cnnn2)c2nc(-c3ccc4[nH]c(=O)cc(O)c4c3)c(Cl)[nH]2)CC1.Cl,half-life,[1],66 min
same,half-life,[2],114 min
same,half-life,[3],66 min
COC(=O)Nc1ccc(-c2nc([C@H](CC(=O)N3CCS(=O)(=O)CC3)NC(=O)/C=C/c3cc(Cl)ccc3-n3cnnn3)[nH]c2Cl)cc1,2aPTT,Plasma [4],3.6 µM
same,Ki,Coagulation factor XI [5],0.3 nM
same,solubility,[6],1 µg/mL
same,half-life,[7],154 min
O=C(/C=C/c1cc(Cl)ccc1-n1cnnn1)N[C@@H](Cc1ccccc1)c1nc(-c2ccc3[nH]c(=O)cc(O)c3c2)c(Cl)[nH]1,2aPTT,Plasma [4],11 µM
same,Ki,Coagulation factor XI [5],0.18 nM
same,half-life,[7],56 min
COC(=O)Nc1ccc(-c2nc([C@H](Cc3ccccc3)NC(=O)/C=C/c3cc(Cl)ccc3-n3cnnn3)[nH]c2Cl)cc1,2aPTT,Plasma [4],19 µM
same,Ki,Coagulation factor XI [5],3.7 nM
same,solubility,[6],< 1 µg/mL
same,half-life,[7],46 min
Cc1ccc(-n2cnnn2)c(CCC(=O)N[C@@H](Cc2ccccc2)c2nc(-c3ccc4[nH]c(=O)cc(O)c4c3)c(Cl)[nH]2)c1,2aPTT,Plasma [4],9.1 µM
same,Ki,Coagulation factor XI [5],0.5 nM
same,half-life,[7],10 min
O=C(CCc1cc(Cl)ccc1-n1cnnn1)N[C@@H](Cc1ccccc1)c1nc(-c2ccc3[nH]c(=O)cc(O)c3c2)c(Cl)[nH]1,2aPTT,Plasma [4],7.2 µM
same,Ki,Coagulation factor XI [5],0.32 nM
same,half-life,[7],6.6 min
O=C(/C=C/c1cc(Cl)ccc1-n1cnnn1)N[C@@H](Cc1ccccc1)c1nc(-c2ccc3c(c2)CCC(=O)N3)c(Cl)[nH]1,2aPTT,Plasma [4],60 µM
same,Ki,Coagulation factor XI [5],19 nM
same,half-life,[7],48 min
COC(=O)Nc1ccc(-c2nc([C@H](CC(=O)N3CCOCC3)NC(=O)/C=C/c3cc(Cl)ccc3-n3cnnn3)[nH]c2Cl)cc1,2aPTT,Plasma [4],7.4 µM
same,Ki,Coagulation factor XI [5],0.7 nM
same,solubility,[6],1 µg/mL
same,half-life,[7],6.2 min
CN1CCN(C(=O)C[C@H](NC(=O)/C=C/c2cc(Cl)ccc2-n2cnnn2)c2nc(-c3ccc4[nH]c(=O)cc(O)c4c3)c(Cl)[nH]2)CC1.O=C(O)C(F)(F)F,half-life,[8],66 min
CN1CCN(C(=O)C[C@H](NC(=O)/C=C/c2cc(Cl)ccc2-n2cnnn2)c2nc(-c3ccc4[nH]c(=O)cc(O)c4c3)c(Cl)[nH]2)CC1 [listing 1 of 2 here],Activity,Oryctolagus cuniculus [9],Dose-dependent effect
same,Activity,Plasma [10],inactive
same,Activity,Oryctolagus cuniculus [11],Dose-dependent effect
same,Activity,Plasma [12],inactive
COC(=O)Nc1ccc(-c2nc([C@H](CC(=O)N3CCN(C(C)=O)CC3)NC(=O)/C=C/c3cc(Cl)ccc3-n3cnnn3)[nH]c2Cl)cc1,2aPTT,Plasma [4],4.6 µM
same,Ki,Coagulation factor XI [5],0.6 nM
same,solubility,[6],3 µg/mL
same,half-life,[7],45 min
Cc1ccc(-n2cnnn2)c(CCC(=O)N[C@@H](Cc2ccccc2)c2nc(-c3ccc4[nH]c(=O)ccc4c3)c(Cl)[nH]2)c1,2aPTT,Plasma [4],69 µM
same,Ki,Coagulation factor XI [5],12 nM
same,half-life,[7],2.2 min
COC(=O)Nc1ccc(-c2nc([C@H](CC(=O)N3CCN(C)CC3)NC(=O)/C=C/c3cc(Cl)ccc3-n3cnnn3)[nH]c2Cl)cc1,2aPTT,Plasma [4],3.7 µM
same,Ki,Coagulation factor XI [5],0.4 nM
same,solubility,[6],44 µg/mL
same,half-life,[7],25 min
CN1CCN(C(=O)C[C@H](NC(=O)/C=C/c2cc(Cl)ccc2-n2cnnn2)c2nc(-c3ccc4[nH]c(=O)cc(O)c4c3)c(Cl)[nH]2)CC1 [listing 2 of 2 here],Ki,Coagulation factor X,> 9000 nM
same,EC1.5,Plasma [13],>20 µM
same,Ki,Coagulation factor XII,> 20000 nM
same,fraction unbound,[14],0.026
same,Ki,Coagulation factor IX,> 60000 nM
same,Ki,Prothrombin,7400 nM
same,Ki,Kallikrein-1,> 30000 nM
same,Ki,[15],400 nM
same,Ki,[16],> 1600 nM
same,fold change (FC),Plasma [17],3.2
same,fraction unbound,[18],0.08
same,Ki,Plasma kallikrein,7 nM
same,Ki,Coagulation factor VII,> 13300 nM
same,EC50,Oryctolagus cuniculus [11],530 nM
same,EC1.5,Plasma [19],0.3 µM
same,fraction unbound,[20],0.08
same,2aPTT,Plasma [4],1 µM
same,EC1.5,Plasma [21],0.3 µM
same,Ki,[22],29000 nM
same,fraction unbound,[23],0.18
same,Ki,Coagulation factor XI [5],0.04 nM
same,Activity,Oryctolagus cuniculus [24],Non-toxic
same,Ki,[25],0.58 nM
same,Ki,[26],> 54000 nM
same,Ki,Trypsin,6200 nM
same,solubility,[6],17 µg/mL
same,fraction unbound,[27],0.07
same,half-life,[7],> 200 min
same,EC1.5,Plasma [28],1 µM
same,Ki,Coagulation factor XI [29],0.1 nM
